The text below walks through data of ChEMBL document CHEMBL3244326, “Synthesis and antiviral activity of certain thiazole C-nucleosides” (J Med Chem, 1977).

The source made the active and inactive calls. The rule behind the calls is not given here.

The test system of data set [1] is KB. As to the kind of experiment: Antiviral activity against type 13 rhinovirus infected in human KB cells assessed as reduction in cytopathic effect after 72 hrs incubation. The format is functional, cell-based. The conditions noted are these: Human rhinovirus A13. The procedure, abridged: (§1)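 Human nasopharyngeal carcinoma (KB) cells infected with virus and tested at compound concentrations of 1000 to 1 ug/ml. After 72 h incubation at 37 °C, inhibition of viral cytopathic effect was scored by observation and expressed as a virus rating (VR). Values are the average of one to five tests.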

The subject of data set [2] is Ehrlich. As to the kind of experiment: Inhibition of purine nucleotide biosynthesis in mouse Ehrlich ascites tumor cells assessed as inhibition of [14C]hypoxanthine into adenine nucleotides at 1 mM after 60 mins incubation. The format is functional. Conditions: 1 h. In short, it runs like this:
(§2)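 Ehrlich ascites tumor cell suspensions preincubated at 37 °C for 20 min with or without 1 mM compound. [14C]Hypoxanthine (55 µCi/µmol) then added to a final 0.1 mM, followed by 60 min more incubation. Adenine (AMP+ADP+ATP) and guanine (GMP+GDP+GTP) nucleotides separated by TLC on PEI-cellulose; % inhibition of label incorporation.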

Data set [3] relates to Human alphaherpesvirus 1. As to the kind of experiment: Antiviral activity against type 1 herpes simplex virus type 1 infected in human KB cells assessed as reduction in cytopathic effect after 72 hrs incubation. The data set is classed as functional, organism-based. The procedure, abridged:
as §1
(Damage to the host cells serves as the signal in cytopathic effect assays.)

The test system of data set [4] is Ehrlich. As to the kind of experiment: Inhibition of purine nucleotide biosynthesis in mouse Ehrlich ascites tumor cells assessed as inhibition of [14C]hypoxanthine into guanine nucleotides at 1 mM after 60 mins incubation. The format is functional. The conditions noted are these: 1 h. In short, it runs like this:
as §2

Data set [5] has as its system Human respirovirus 1. As to the kind of experiment: Antiviral activity against type 1 parainfluenza virus infected in mouse assessed as mouse mean death day at 104 mg/kg, po thrice a day for 8 days after 1 hr viral infection (reference value: 8.9 days). The data set is classed as functional.
Data set [6] has as its system Mus musculus. Kind of data set: Toxicity in mouse assessed as survival at 104 mg/kg, po. The conditions noted are these: in vivo. On the set-up: dose 104 mg/kg, route oral. The format is organism-based. The procedure, abridged: (§3)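 Uninfected toxicity-control mice, 5 per dose, received compound by the oral route alongside the infected groups. Survivors/total recorded, and weight gain was observed.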

The test system of data set [7] is Human respirovirus 1. As to the kind of experiment: Antiviral activity against type 1 parainfluenza virus infected in mouse assessed as mouse mean death day at 52 mg/kg, po thrice a day for 8 days after 1 hr viral infection (reference value: 8.9 days). The format is functional.
In data set [8] the test system is Human respirovirus 1. As to the kind of experiment: Antiviral activity against type 1 parainfluenza virus infected in mouse assessed as mouse survival at 104 mg/kg, po thrice a day for 8 days after 1 hr viral infection. The format is functional, organism-based. Details: dose 104 mg/kg. The procedure, abridged: (§4)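 Sendai (type 1 parainfluenza) virus given intranasally to female mice (18-20 g). Oral dosing three times daily for 8 days, beginning 1 h post-inoculation; 10 infected mice per dose, with a carboxymethylcellulose placebo group. Survivors/total counted, with p values for the survivor increase.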

Data set [9] concerns Human respirovirus 1. As to the kind of experiment: Antiviral activity against type 1 parainfluenza virus infected in mouse assessed as mouse mean death day at 26 mg/kg, po thrice a day for 8 days after 1 hr viral infection (reference value: 8.9 days). The format is functional.
Data set [10] concerns Human respirovirus 1. As to the kind of experiment: Antiviral activity against type 1 parainfluenza virus infected in mouse assessed as mouse survival at 77.5 mg/kg, po thrice a day for 8 days after 1 hr viral infection. On the set-up: dose 77.5 mg/kg. The data set is classed as functional, organism-based. In short, it runs like this:
as §4

For data set [11], the system named is Human respirovirus 1. As to the kind of experiment: Antiviral activity against type 1 parainfluenza virus infected in mouse assessed as mouse survival at 155 mg/kg, po thrice a day for 8 days after 1 hr viral infection. The format is functional, organism-based. Details: dose 155 mg/kg. The procedure, abridged: as §4
For data set [12], the system named is Human respirovirus 1. As to the kind of experiment: Antiviral activity against type 1 parainfluenza virus infected in mouse assessed as mouse survival at 38.8 mg/kg, po thrice a day for 8 days after 1 hr viral infection. The data set is classed as functional, organism-based. Details: dose 38.8 mg/kg. The procedure, abridged: as §4
Data set [13] relates to Human respirovirus 1. As to the kind of experiment: Antiviral activity against type 1 parainfluenza virus infected in mouse assessed as mouse mean death day at 155 mg/kg, po thrice a day for 8 days after 1 hr viral infection (reference value: 8.9 days). The data set is classed as functional.
Data set [14] concerns Mus musculus. As to the kind of experiment: Toxicity in mouse assessed as survival at 155 mg/kg, po. The data set is classed as organism-based. Details: dose 155 mg/kg, route oral. The conditions noted are these: in vivo. In short, it runs like this:
as §3

For data set [15], the system named is Human respirovirus 1. As to the kind of experiment: Antiviral activity against type 1 parainfluenza virus infected in mouse assessed as mouse mean death day at 77.5 mg/kg, po thrice a day for 8 days after 1 hr viral infection (reference value: 8.9 days). The data set is classed as functional.
The test system of data set [16] is Human respirovirus 1. Kind of data set: Antiviral activity against type 1 parainfluenza virus infected in mouse assessed as mouse mean death day at 38.8 mg/kg, po thrice a day for 8 days after 1 hr viral infection (reference value: 8.9 days). The format is functional.
In data set [17] the test system is Mus musculus. Kind of data set: Toxicity in mouse assessed as survival at 77.5 mg/kg, po. On the set-up: dose 77.5 mg/kg, route oral. The conditions noted are these: in vivo. The data set is classed as organism-based. The procedure, abridged:
as §3

Data set [18] concerns Human respirovirus 1. As to the kind of experiment: Antiviral activity against type 1 parainfluenza virus infected in mouse assessed as mouse mean death day at 49.5 mg/kg, po thrice a day for 8 days after 1 hr viral infection (reference value: 8.9 days). The format is functional.
In data set [19] the test system is Mus musculus. Kind of data set: Toxicity in mouse assessed as survival at 99 mg/kg, po. The format is organism-based. On the set-up: dose 99 mg/kg, route oral. The conditions noted are these: in vivo. In short, it runs like this: as §3
Data set [20] relates to Human respirovirus 1. As to the kind of experiment: Antiviral activity against type 1 parainfluenza virus infected in mouse assessed as mouse mean death day at 99 mg/kg, po thrice a day for 8 days after 1 hr viral infection (reference value: 8.9 days). The data set is classed as functional.

For `NC(=O)c1cnc([C@@H]2O[C@H](CO)[C@@H](O)[C@H]2O)s1`, the outcome in [1] and in data set [3] was inactive. In addition, the inhibition at 1000 µM worked out at 1% in data set [2] and 6.8% in [4].
With `NC(=O)c1csc([C@@H]2O[C@H](CO)[C@@H](O)[C@H]2O)n1` [TIAZOFURIN], the Time in [5] came out at 12.3 days; in data set [7], 11 days; in [9], 10.9 days. Also, in data set [6], the Activity entry was “Non-toxic”. The result in [1] and in data set [3] was Active. Also, the inhibition at 1000 µM in data set [2] stood at 0%; in data set [4], 69%. Also, the Survival result in [8] is “Active”.
For the molecule `C[C@H]1O[C@@H](c2nc(C(N)=O)cs2)[C@H](O)[C@@H]1O`, the outcome in data set [1] and in data set [3] was inactive. Besides, the inhibition at 1000 µM in [2] and in data set [4] was 0% in each case.
Consider `CC(=O)OC[C@H]1O[C@@H](c2nc(C(N)=O)cs2)[C@H](OC(C)=O)[C@@H]1OC(C)=O`, for which the result in data set [1] was inactive. Further, the Survival entry in data set [10], in [11] and in data set [12] was “Active” in each case. The Time in data set [13] came out at 8.6 days; in [15] it was 11.9 days; in data set [16], 11 days. Besides, the Activity result in data set [14] and in [17] was “Non-toxic” throughout. Besides, the inhibition at 1000 µM was 0% in [2] and 42% in data set [4]. In addition, in [3], the outcome was Active.
Regarding `NC(=S)c1csc([C@@H]2O[C@H](CO)[C@@H](O)[C@H]2O)n1`, the result in data set [1] and in data set [3] was inactive. Also, the values for the inhibition at 1000 µM in data set [2] and in data set [4] were 0% and 12%, respectively.
With `NC(=O)c1csc(-c2ccc(CO)o2)n1`, the result in data set [1] and in data set [3] was inactive. Also, the inhibition at 1000 µM in data set [2] and in data set [4] was 0% each time.
For `NC(=O)c1ncn([C@@H]2O[C@H](CO)[C@@H](O)[C@H]2O)n1` [RIBAVIRIN], the Time in data set [18] is 12 days; in data set [20], 10 days. The Activity result in [19] is “Non-toxic”.

The inhibition is the change of the read-out against control, counted positive when it falls.
